In ChEMBL document CHEMBL5724801, “EUbOPEN Chemogenomics Library - Multiplex” (2024):
Where “and” joins values, the source holds several entries; their conditions need not be identical. Equal entries are not always repeated.

Tested on: U2OS
Assay: Multiplex assay against U2OS
Type: toxicity, cell-based
Settings: human
Procedure, shortened: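 Four dyes were applied at seeding to live cells: Hoechst33342, BioTracker Green Microtubule Cytoskeleton Dye, MitoTracker Red and Annexin V Alexa Fluor 680. Imaging after compound addition used a CQ1 microscope at 37°C and 5% CO2. CellPathfinder machine-learning gating then sorted cells into Hoechst high-intensity objects or normal cells, normal cells into healthy, pyknosed or fragmented nuclei, and pyknosed cells into mitotic or apoptotic, with tubulin, mitochondrial-mass and membrane-permeability phenotypes given as per cents of healthy-nucleus cells.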

[1] = 12 h, 1 µM, compound concentration 1 uM
[2] = 12 h, 10 µM, compound concentration 10 uM
[3] = 24 h, 1 µM, compound concentration 1 uM
[4] = 24 h, 10 µM, compound concentration 10 uM
[5] = 48 h, 1 µM, compound concentration 1 uM
[6] = 48 h, 10 µM, compound concentration 10 uM

What does the source list for `COc1ccc(Cl)cc1[C@]1(F)C(=O)Nc2cc(C(F)(F)F)ccc21` [FLINDOKALNER]?
Population Apoptotic (%) [1]: 40.48% and 33.33%; Population Fragmented Nuclei (%) [1]: 1.33% and 3.73%; Population Healthy Nuclei (%) [1]: 87.53% and 81.37%; Population Hoechst High Intensity Objects (%) [1]: 0%; Population Membrane Permeable-Phenotype (%) [1]: 1.21% and 0.76%; Population Mitochondria Different-Phenotype (%) [1]: 0.3% and 7.63%; Population Mitotic Cells (%) [1]: 59.52% and 66.67%; Population Normal (%) [1]: 100%; Population Pyknosed Nuclei (%) [1]: 11.14% and 14.91%; Population Tubulin-Different-Phenotype (%) [1]: 0.61% and 0.76%; Total Cell Count [1]: 377 and 161; Population Apoptotic (%) [2]: 21.43% and 29.17%; Population Fragmented Nuclei (%) [2]: 2.21% and 3.35%; Population Healthy Nuclei (%) [2]: 86.19% and 83.24%; Population Hoechst High Intensity Objects (%) [2]: 0%; Population Membrane Permeable-Phenotype (%) [2]: 0.64% and 5.37%; Population Mitochondria Different-Phenotype (%) [2]: 0% and 12.08%; Population Mitotic Cells (%) [2]: 78.57% and 70.83%; Population Normal (%) [2]: 100%; Population Pyknosed Nuclei (%) [2]: 11.6% and 13.41%; Population Tubulin-Different-Phenotype (%) [2]: 1.6% and 1.34%; Total Cell Count [2]: 362 and 179; Population Apoptotic (%) [3]: 41.67% and 37.93%; Population Fragmented Nuclei (%) [3]: 1.57% and 1.48%; Population Healthy Nuclei (%) [3]: 88.98% and 84.24%; Population Hoechst High Intensity Objects (%) [3]: 0%; Population Membrane Permeable-Phenotype (%) [3]: 0.22% and 2.34%; Population Mitochondria Different-Phenotype (%) [3]: 0.22% and 5.26%; Population Mitotic Cells (%) [3]: 58.33% and 62.07%; Population Normal (%) [3]: 100%; Population Pyknosed Nuclei (%) [3]: 9.45% and 14.29%; Population Tubulin-Different-Phenotype (%) [3]: 0.88% and 0.58%; Total Cell Count [3]: 508 and 203; Population Apoptotic (%) [4]: 29.63% and 42.11%; Population Fragmented Nuclei (%) [4]: 1.38% and 4.65%; Population Healthy Nuclei (%) [4]: 88.02% and 77.67%; Population Hoechst High Intensity Objects (%) [4]: 0%; Population Membrane Permeable-Phenotype (%) [4]: 1.34% and 7.78%; Population Mitochondria Different-Phenotype (%) [4]: 0% and 8.38%; Population Mitotic Cells (%) [4]: 70.37% and 57.89%; Population Normal (%) [4]: 100%; Population Pyknosed Nuclei (%) [4]: 10.61% and 17.67%; Population Tubulin-Different-Phenotype (%) [4]: 1.34% and 0%; Total Cell Count [4]: 509 and 215; Population Apoptotic (%) [5]: 38.67% and 50%; Population Fragmented Nuclei (%) [5]: 2.32% and 1.61%; Population Healthy Nuclei (%) [5]: 89.42% and 82.32%; Population Hoechst High Intensity Objects (%) [5]: 0%; Population Membrane Permeable-Phenotype (%) [5]: 1.48% and 1.56%; Population Mitochondria Different-Phenotype (%) [5]: 0.12% and 5.08%; Population Mitotic Cells (%) [5]: 61.33% and 50%; Population Normal (%) [5]: 100%; Population Pyknosed Nuclei (%) [5]: 8.27% and 16.08%; Population Tubulin-Different-Phenotype (%) [5]: 0.74% and 0.78%; Total Cell Count [5]: 907 and 311; Population Apoptotic (%) [6]: 34.18% and 46.94%; Population Fragmented Nuclei (%) [6]: 2.33% and 1.38%; Population Healthy Nuclei (%) [6]: 89.31% and 85.12%; Population Hoechst High Intensity Objects (%) [6]: 0%; Population Membrane Permeable-Phenotype (%) [6]: 0.83% and 3.24%; Population Mitochondria Different-Phenotype (%) [6]: 0% and 5.18%; Population Mitotic Cells (%) [6]: 65.82% and 53.06%; Population Normal (%) [6]: 100%; Population Pyknosed Nuclei (%) [6]: 8.36% and 13.5%; Population Tubulin-Different-Phenotype (%) [6]: 1.3% and 0.32%; Total Cell Count [6]: 945 and 363

For `CCCOc1ccc2[nH]cc(C3=CCNCC3)c2n1.Cl`, which “Population Apoptotic (%)” value [1] is on record?
The value was 80% and 87%.

What about the “Population Fragmented Nuclei (%)” value [1] of the same molecule?
The value was 31% and 13%.

And the “Population Healthy Nuclei (%)” value [1]?
Its value is 58% and 78%.

And the “Population Hoechst High Intensity Objects (%)” value [1]?
Its value is 2% and 1%.

What about the “Population Membrane Permeable-Phenotype (%)” value [1] of the same molecule?
The value was 2% and 11%.

And the “Population Mitochondria Different-Phenotype (%)” value [1]?
The value was 1% and 7%.

And the “Population Mitotic Cells (%)” value [1]?
The value was 19% and 12%.

What about the “Population Normal (%)” value [1] of the same molecule?
Its value is 97% and 98%.

What about the “Population Pyknosed Nuclei (%)” value [1] of the same molecule?
Its value is 9% and 8%.

And the “Population Tubulin-Different-Phenotype (%)” value [1]?
The value was 1% and 5%.

And the “Total Cell Count” value [1]?
Its value is 218 and 98.

What about the “Population Apoptotic (%)” value [2] of the same molecule?
The value was 86% and 60%.

What about the “Population Fragmented Nuclei (%)” value [2] of the same molecule?
Its value is 24% and 17%.

What about the “Population Healthy Nuclei (%)” value [2] of the same molecule?
The value was 66% and 74%.

What about the “Population Hoechst High Intensity Objects (%)” value [2] of the same molecule?
Its value is 4% and 0%.

And the “Population Membrane Permeable-Phenotype (%)” value [2]?
The value was 6% and 12%.

And the “Population Mitochondria Different-Phenotype (%)” value [2]?
The value was 5%.

And the “Population Normal (%)” value [2]?
The value was 96% and 100%.

And the “Population Pyknosed Nuclei (%)” value [2]?
Its value is 8% and 7%.

And the “Population Tubulin-Different-Phenotype (%)” value [2]?
Its value is 3% and 6%.

What about the “Total Cell Count” value [2] of the same molecule?
Its value is 275 and 134.

And the “Population Apoptotic (%)” value [3]?
The value was 70% and 90%.

And the “Population Fragmented Nuclei (%)” value [3]?
Its value is 27% and 18%.

What about the “Population Healthy Nuclei (%)” value [3] of the same molecule?
Its value is 61% and 73%.

And the “Population Hoechst High Intensity Objects (%)” value [3]?
The value was 1% and 2%.

And the “Population Membrane Permeable-Phenotype (%)” value [3]?
Its value is 6% and 3%.

And the “Population Mitochondria Different-Phenotype (%)” value [3]?
The value was 1% and 3%.

What about the “Population Normal (%)” value [3] of the same molecule?
The value was 98% and 97%.

And the “Population Pyknosed Nuclei (%)” value [3]?
The value was 10% and 8%.

And the “Population Tubulin-Different-Phenotype (%)” value [3]?
Its value is 3% and 2%.

And the “Total Cell Count” value [3]?
The value was 252 and 138.

What about the “Population Apoptotic (%)” value [4] of the same molecule?
The value was 92% and 72%.

What about the “Population Fragmented Nuclei (%)” value [4] of the same molecule?
Its value is 25% and 14%.

What about the “Population Healthy Nuclei (%)” value [4] of the same molecule?
Its value is 66% and 78%.

And the “Population Hoechst High Intensity Objects (%)” value [4]?
Its value is 3% and 0%.

What about the “Population Membrane Permeable-Phenotype (%)” value [4] of the same molecule?
The value was 5% and 11%.

What about the “Population Mitochondria Different-Phenotype (%)” value [4] of the same molecule?
Its value is 3% and 2%.

What about the “Population Normal (%)” value [4] of the same molecule?
Its value is 96% and 99%.

And the “Population Pyknosed Nuclei (%)” value [4]?
The value was 8% and 6%.

And the “Population Tubulin-Different-Phenotype (%)” value [4]?
Its value is 3% and 4%.

What about the “Total Cell Count” value [4] of the same molecule?
The value was 323 and 162.

What about the “Population Apoptotic (%)” value [5] of the same molecule?
Its value is 91% and 75%.

What about the “Population Fragmented Nuclei (%)” value [5] of the same molecule?
The value was 19%.

And the “Population Healthy Nuclei (%)” value [5]?
The value was 69% and 74%.

What about the “Population Hoechst High Intensity Objects (%)” value [5] of the same molecule?
Its value is 2%.

What about the “Population Membrane Permeable-Phenotype (%)” value [5] of the same molecule?
The value was 5% and 9%.

And the “Population Mitochondria Different-Phenotype (%)” value [5]?
The value was 3%.

What about the “Population Normal (%)” value [5] of the same molecule?
Its value is 97%.

And the “Population Pyknosed Nuclei (%)” value [5]?
The value was 10% and 6%.

And the “Population Tubulin-Different-Phenotype (%)” value [5]?
Its value is 1% and 3%.

What about the “Total Cell Count” value [5] of the same molecule?
The value was 350 and 183.

What about the “Population Apoptotic (%)” value [6] of the same molecule?
The value was 100% and 94%.

And the “Population Fragmented Nuclei (%)” value [6]?
Its value is 18% and 13%.

And the “Population Healthy Nuclei (%)” value [6]?
Its value is 75% and 78%.

And the “Population Hoechst High Intensity Objects (%)” value [6]?
The value was 4% and 0%.

And the “Population Membrane Permeable-Phenotype (%)” value [6]?
Its value is 5% and 6%.

What about the “Population Mitochondria Different-Phenotype (%)” value [6] of the same molecule?
The value was 2% and 3%.

What about the “Population Mitotic Cells (%)” value [6] of the same molecule?
The value was 0% and 5%.

What about the “Population Normal (%)” value [6] of the same molecule?
The value was 95% and 99%.

What about the “Population Pyknosed Nuclei (%)” value [6] of the same molecule?
Its value is 6% and 7%.

And the “Population Tubulin-Different-Phenotype (%)” value [6]?
The value was 3%.

And the “Total Cell Count” value [6]?
The value was 423 and 243.
